According to ChEMBL document CHEMBL3124843, “Synthesis, cytostatic, antimicrobial, and anti-HCV activity of 6-substituted 7-(het)aryl-7-deazapurine ribonucleosides” (J Med Chem, 2014):
Activity calls are given as the source filed them. No rule for the calls is given here.

Tests used:
Escherichia coli [1] = assay: Antibacterial activity against multi-resistant Escherichia coli C/16702 after 24 hrs; assay type: functional, organism-based
Staphylococcus aureus [2] = assay: Antibacterial activity against Staphylococcus aureus CCM 3953 after 24 hrs; assay type: functional, organism-based
CCRF-CEM = assay: Cytostatic activity against human CCRF-CEM cells after 72 hrs by MTT assay; assay type: functional, cell-based
How it was run: (§1)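 IC50 is the concentration that cuts cell growth by 50%, read by quantitative metabolic MTT staining after a 3-day treatment. The resistant sublines were made by raising the concentration of the cytotoxic drug step by step. CEM-DNR-bulk (daunorubicin-selected) stably overexpresses mrp-1. K562-TAX (paclitaxel-selected) expresses only mdr-1. HCT116p53−/− carries null p53 alleles. BJ and MRC-5 are nonmalignant fibroblasts.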

BJ = assay: Cytostatic activity against human BJ cells after 72 hrs by MTT assay; assay type: ADME, cell-based; how it was run: as §1
Hepatitis C virus [3] = assay: Antiviral activity against Hepatitis C virus subtype 2a infected in human HuH7 cells; assay type: functional, organism-based, Hepacivirus hominis; settings: genotype 2a, Huh-7
Pseudomonas aeruginosa [4] = assay: Antibacterial activity against Pseudomonas aeruginosa CCM 3955 after 24 hrs; assay type: functional, organism-based
Hepatitis C virus [5] = assay: Antiviral activity against Hepatitis C virus subtype 1b infected in human HuH7 cells; assay type: functional, organism-based, Hepacivirus hominis; settings: genotype 1b, Huh-7
Escherichia coli [6] = assay: Antibacterial activity against Escherichia coli CCM 3954 after 24 hrs; assay type: functional, organism-based
HCT-116 [7] = assay: Cytostatic activity against human HCT116 cells after 72 hrs by MTT assay; assay type: functional, cell-based; settings: HCT-116, 72 h; how it was run: as §1
Enterococcus faecalis = assay: Antibacterial activity against Enterococcus faecalis CCM 4224 after 24 hrs; assay type: functional, organism-based
[8] = Antiproliferative activity against human HeLaS3 cells after 72 hrs by XTT assay; assay type: functional, cell-based; settings: HeLa S3, 72 h
How it was run: (§2)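 Antiproliferative test on HL-60 promyelocytic leukemia and HeLa S3 cervical carcinoma cells growing in liquid suspension.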

K562 [9] = assay: Cytostatic activity against human K562 cells after 72 hrs by MTT assay; assay type: functional, cell-based; settings: K562, 72 h; how it was run: as §1
[10] = Cytotoxicity against human HuH7 cells infected with Hepatitis C virus subtype 1b; assay type: cell-based, Huh-7
HL-60 = assay: Antiproliferative activity against human HL60 cells after 72 hrs by XTT assay; assay type: functional, cell-based; settings: HL-60, 72 h; how it was run: as §2
[11] = Cytostatic activity against human CEM-DNR-bulk cells after 72 hrs by MTT assay; assay type: functional, cell-based; how it was run: as §1
Candida parapsilosis = assay: Antifungal activity against Candida parapsilosis after 48 hrs; assay type: functional, organism-based
Candida tropicalis = assay: Antifungal activity against Candida tropicalis after 48 hrs; assay type: functional, organism-based
HCT-116 [12] = assay: Cytostatic activity against p53-deficient human HCT116 cells after 72 hrs by MTT assay; assay type: functional, cell-based; settings: HCT-116, 72 h; how it was run: as §1
Pseudomonas aeruginosa [13] = assay: Antibacterial activity against multi-resistant Pseudomonas aeruginosa A/16575 after 24 hrs; assay type: functional, organism-based
HepG2 = assay: Antiproliferative activity against human HepG2 cells after 72 hrs by XTT assay; assay type: functional, cell-based; settings: HepG2, 72 h
A549 = assay: Cytostatic activity against human A549 cells after 72 hrs by MTT assay; assay type: functional, cell-based; settings: A549, 72 h; how it was run: as §1
[14] = tested on: Staphylococcus haemolyticus; assay: Antibacterial activity against methicillin-resistant Staphylococcus haemolyticus A/16568 after 24 hrs; assay type: functional, organism-based
[15] = Cytotoxicity against human HuH7 cells infected with Hepatitis C virus subtype 2a; assay type: cell-based, Huh-7
MRC5 = assay: Cytostatic activity against human MRC5 cells after 72 hrs by MTT assay; assay type: ADME, cell-based; settings: MRC5, 72 h; how it was run: as §1
K562 [16] = assay: Cytostatic activity against paclitaxel-resistant human K562 cells after 72 hrs by MTT assay; assay type: functional, cell-based; settings: K562, 72 h; how it was run: as §1
Candida albicans = assay: Antifungal activity against Candida albicans after 48 hrs; assay type: functional, organism-based
Staphylococcus aureus [17] = assay: Antibacterial activity against methicillin-resistant Staphylococcus aureus MRSA 4591 after 24 hrs; assay type: functional, organism-based
Pichia kudriavzevii = assay: Antifungal activity against Candida crusei after 48 hrs; assay type: functional, organism-based

SMILES	Activity (Escherichia coli [1])	Activity (Staphylococcus aureus [2])	IC50 (CCRF-CEM)	IC50 (BJ)	EC50 (Hepatitis C virus [3])	Activity (Pseudomonas aeruginosa [4])	EC50 (Hepatitis C virus [5])	Activity (Escherichia coli [6])	IC50 (HCT-116 [7])	Activity (Enterococcus faecalis)	IC50 [8]	IC50 (K562 [9])	CC50 [10]	IC50 (HL-60)	IC50 [11]	Activity (Candida parapsilosis)	Activity (Candida tropicalis)	IC50 (HCT-116 [12])	Activity (Pseudomonas aeruginosa [13])	IC50 (HepG2)	also measured
Nc1nc2c(c(-c3ccccc3)cn2[C@@H]2O[C@H](CO)[C@@H](O)[C@H]2O)c(=O)[nH]1	inactive	inactive	> 100 µM	> 100 µM	> 44 µM	inactive	> 44 µM	inactive	> 20 µM	inactive	> 20 µM	> 20 µM	> 44 µM	> 20 µM	> 20 µM	inactive	inactive	> 20 µM	inactive	> 20 µM	IC50 (A549): > 100 µM; Activity [14]: inactive; CC50 [15]: > 44 µM; IC50 (MRC5): > 100 µM; IC50 (K562 [16]): > 20 µM; Activity (Candida albicans): inactive; Activity (Staphylococcus aureus [17]): inactive; Activity (Pichia kudriavzevii): inactive
C#Cc1cn([C@@H]2O[C@H](CO)[C@@H](O)[C@H]2O)c2ncnc(C)c12	inactive	inactive	5.6 µM	0.05 µM	21.6 µM	inactive	0.23 µM	inactive	> 20 µM	inactive	14.7 µM	6.92 µM	> 44 µM	1.11 µM	0.16 µM	inactive	inactive	> 20 µM	inactive	0.29 µM	IC50 (A549): 19.2 µM; Activity [14]: inactive; CC50 [15]: > 44 µM; IC50 (MRC5): 1.44 µM; IC50 (K562 [16]): 0.11 µM; Activity (Candida albicans): inactive; Activity (Staphylococcus aureus [17]): inactive; Activity (Pichia kudriavzevii): inactive
CSc1ncnc2c1c(I)cn2[C@@H]1O[C@H](CO)[C@@H](O)[C@H]1O	inactive	inactive	> 20 µM	86.1 µM	> 44 µM	inactive	19.2 µM	inactive	> 20 µM	inactive	0.25 µM	10.5 µM	> 44 µM	0.05 µM	> 20 µM	inactive	inactive	> 20 µM	inactive	> 20 µM	IC50 (A549): > 20 µM; Activity [14]: inactive; CC50 [15]: > 44 µM; IC50 (MRC5): > 100 µM; IC50 (K562 [16]): 7.73 µM; Activity (Candida albicans): inactive; Activity (Staphylococcus aureus [17]): inactive; Activity (Pichia kudriavzevii): inactive
CSc1ncnc2c1c(-c1ccsc1)cn2[C@@H]1O[C@H](CO)[C@@H](O)[C@H]1O	inactive	inactive	> 20 µM	95.8 µM	> 44 µM	inactive	10.9 µM	inactive	> 20 µM	inactive	> 20 µM	0.45 µM	> 44 µM	4.59 µM	> 20 µM	inactive	inactive	> 20 µM	inactive	> 15 µM	IC50 (A549): > 20 µM; Activity [14]: inactive; CC50 [15]: > 44 µM; IC50 (MRC5): > 100 µM; IC50 (K562 [16]): > 20 µM; Activity (Candida albicans): inactive; Activity (Staphylococcus aureus [17]): inactive; Activity (Pichia kudriavzevii): inactive
Cc1nc(N)c2c(-c3cc4ccccc4o3)cn([C@@H]3O[C@H](CO)[C@@H](O)[C@H]3O)c2n1	inactive	inactive	> 20 µM	> 100 µM	18.2 µM	inactive	6.14 µM	inactive	> 20 µM	inactive	> 20 µM	15.7 µM	39.2 µM	> 20 µM	6.31 µM	inactive	inactive	13.1 µM	inactive	> 20 µM	IC50 (A549): > 20 µM; Activity [14]: inactive; CC50 [15]: 39.1 µM; IC50 (MRC5): 91.8 µM; IC50 (K562 [16]): 4.99 µM; Activity (Candida albicans): inactive; Activity (Staphylococcus aureus [17]): inactive; Activity (Pichia kudriavzevii): inactive
C#Cc1cn([C@@H]2O[C@H](CO)[C@@H](O)[C@H]2O)c2nc(N)nc(OC)c12	inactive	inactive	> 100 µM	> 100 µM	> 44 µM	inactive	> 44 µM	inactive	> 20 µM	inactive	> 20 µM	> 20 µM	> 44 µM	> 20 µM	> 20 µM	inactive	inactive	> 20 µM	inactive	> 20 µM	IC50 (A549): > 100 µM; Activity [14]: inactive; CC50 [15]: > 44 µM; IC50 (MRC5): > 100 µM; IC50 (K562 [16]): > 20 µM; Activity (Candida albicans): inactive; Activity (Staphylococcus aureus [17]): inactive; Activity (Pichia kudriavzevii): inactive
Nc1nc2c(c(-c3ccoc3)cn2[C@@H]2O[C@H](CO)[C@@H](O)[C@H]2O)c(=O)[nH]1	inactive	inactive	17.9 µM	21.5 µM	40.7 µM	inactive	25.7 µM	inactive	14.2 µM	inactive	10.7 µM	19.6 µM	> 44 µM	> 15 µM	15 µM	inactive	inactive	17.6 µM	inactive	> 20 µM	IC50 (A549): > 20 µM; Activity [14]: inactive; CC50 [15]: > 44 µM; IC50 (MRC5): 86.1 µM; IC50 (K562 [16]): 12.5 µM; Activity (Candida albicans): inactive; Activity (Staphylococcus aureus [17]): inactive; Activity (Pichia kudriavzevii): inactive
Cc1nc(N)c2c(-c3ccsc3)cn([C@@H]3O[C@H](CO)[C@@H](O)[C@H]3O)c2n1	inactive	inactive	> 20 µM	> 100 µM	> 44 µM	inactive	28.7 µM	inactive	> 20 µM	inactive	> 20 µM	> 20 µM	> 44 µM	> 20 µM	> 20 µM	inactive	inactive	> 20 µM	inactive	> 20 µM	IC50 (A549): > 20 µM; Activity [14]: inactive; CC50 [15]: > 44 µM; IC50 (MRC5): > 100 µM; IC50 (K562 [16]): > 20 µM; Activity (Candida albicans): inactive; Activity (Staphylococcus aureus [17]): inactive; Activity (Pichia kudriavzevii): inactive
